Legend:
NCI-H23 = experiment: Cytotoxicity against human NCI-H23 cells assessed as growth inhibition after 72 hrs by SRB assay; type: functional; conditions: NCI-H23, 72 h
[1] = biological target: T1, Nuclear factor NF-kappa-B complex (Homo sapiens) (UniProt Q00653+P19838+Q04206); experiment: Inhibition of transcriptional activity of NF-kappaB (unknown origin) transfected in LPS-stimulated mouse RAW264.7 cells at 100 uM after 16 hrs by secretory alkaline phosphatase reporter gene assay relative to control; type: cell-based
T1 sequence (P19838 whole entry, looked up): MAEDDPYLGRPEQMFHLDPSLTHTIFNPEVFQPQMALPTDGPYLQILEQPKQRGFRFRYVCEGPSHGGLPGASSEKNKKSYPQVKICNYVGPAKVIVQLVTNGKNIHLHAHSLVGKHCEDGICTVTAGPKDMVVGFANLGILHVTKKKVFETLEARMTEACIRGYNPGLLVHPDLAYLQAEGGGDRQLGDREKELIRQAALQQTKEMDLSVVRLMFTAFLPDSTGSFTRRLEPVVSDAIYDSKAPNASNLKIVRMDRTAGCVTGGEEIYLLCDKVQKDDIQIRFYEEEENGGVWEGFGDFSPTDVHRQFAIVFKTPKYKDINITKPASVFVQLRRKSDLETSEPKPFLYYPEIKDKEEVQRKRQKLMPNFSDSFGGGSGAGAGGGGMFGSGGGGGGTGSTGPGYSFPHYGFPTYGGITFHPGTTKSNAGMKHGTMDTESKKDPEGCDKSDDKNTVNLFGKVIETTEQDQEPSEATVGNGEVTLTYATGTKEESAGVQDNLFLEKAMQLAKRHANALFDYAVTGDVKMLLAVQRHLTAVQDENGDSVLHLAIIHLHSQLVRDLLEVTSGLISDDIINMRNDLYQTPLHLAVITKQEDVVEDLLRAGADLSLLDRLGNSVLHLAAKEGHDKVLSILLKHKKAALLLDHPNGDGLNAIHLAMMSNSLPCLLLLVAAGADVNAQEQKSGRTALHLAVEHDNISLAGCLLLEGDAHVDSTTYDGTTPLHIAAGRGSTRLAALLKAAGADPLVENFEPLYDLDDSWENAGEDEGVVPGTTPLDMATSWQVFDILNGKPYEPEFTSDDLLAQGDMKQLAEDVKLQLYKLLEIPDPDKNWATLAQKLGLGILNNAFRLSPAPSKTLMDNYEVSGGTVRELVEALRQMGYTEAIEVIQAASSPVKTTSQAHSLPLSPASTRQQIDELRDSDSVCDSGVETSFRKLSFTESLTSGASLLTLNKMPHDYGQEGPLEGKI
T1 sequence (Q00653 whole entry, looked up): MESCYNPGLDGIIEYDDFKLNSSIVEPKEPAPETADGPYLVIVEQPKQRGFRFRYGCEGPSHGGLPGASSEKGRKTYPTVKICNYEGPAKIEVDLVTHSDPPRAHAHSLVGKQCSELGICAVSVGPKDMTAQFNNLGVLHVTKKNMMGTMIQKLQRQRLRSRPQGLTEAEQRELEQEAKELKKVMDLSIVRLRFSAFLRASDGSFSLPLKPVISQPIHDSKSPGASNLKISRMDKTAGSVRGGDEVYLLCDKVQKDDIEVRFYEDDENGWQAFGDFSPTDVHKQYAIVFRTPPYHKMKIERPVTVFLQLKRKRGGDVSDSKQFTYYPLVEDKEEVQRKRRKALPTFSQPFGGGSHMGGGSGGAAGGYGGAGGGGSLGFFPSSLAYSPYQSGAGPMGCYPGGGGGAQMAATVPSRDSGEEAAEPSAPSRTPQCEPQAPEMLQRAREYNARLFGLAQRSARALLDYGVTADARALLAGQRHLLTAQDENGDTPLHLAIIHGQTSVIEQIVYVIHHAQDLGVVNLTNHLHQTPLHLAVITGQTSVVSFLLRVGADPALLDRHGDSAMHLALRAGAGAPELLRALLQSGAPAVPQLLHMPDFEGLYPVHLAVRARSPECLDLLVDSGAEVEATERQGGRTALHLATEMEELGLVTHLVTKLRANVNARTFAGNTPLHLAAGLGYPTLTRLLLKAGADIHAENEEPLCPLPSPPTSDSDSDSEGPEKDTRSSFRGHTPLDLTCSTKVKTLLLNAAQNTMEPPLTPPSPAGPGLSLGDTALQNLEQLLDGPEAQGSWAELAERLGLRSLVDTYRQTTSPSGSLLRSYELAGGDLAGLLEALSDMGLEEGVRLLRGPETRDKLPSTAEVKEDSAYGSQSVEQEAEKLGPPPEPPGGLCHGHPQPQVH
T1 sequence (Q04206 whole entry, looked up): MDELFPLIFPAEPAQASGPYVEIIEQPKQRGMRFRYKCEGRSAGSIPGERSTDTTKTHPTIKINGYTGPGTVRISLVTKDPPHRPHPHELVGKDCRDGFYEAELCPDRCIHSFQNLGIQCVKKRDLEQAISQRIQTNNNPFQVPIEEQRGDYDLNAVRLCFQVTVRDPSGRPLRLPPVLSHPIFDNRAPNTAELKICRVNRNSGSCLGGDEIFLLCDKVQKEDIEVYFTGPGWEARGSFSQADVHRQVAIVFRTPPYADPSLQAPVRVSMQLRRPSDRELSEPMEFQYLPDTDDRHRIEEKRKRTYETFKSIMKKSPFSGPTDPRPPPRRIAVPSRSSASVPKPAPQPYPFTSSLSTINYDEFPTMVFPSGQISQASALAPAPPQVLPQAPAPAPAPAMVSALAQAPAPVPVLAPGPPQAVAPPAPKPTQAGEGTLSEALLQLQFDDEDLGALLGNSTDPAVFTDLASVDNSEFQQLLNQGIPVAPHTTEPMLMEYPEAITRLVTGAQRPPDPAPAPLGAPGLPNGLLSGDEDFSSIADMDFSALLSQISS
Method in brief: (§1)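 LPS-stimulated RAW 264.7 macrophages carrying NF-κB-driven SEAP reporter; cell-free media heated 65℃ 5 min, then reacted with 500 µM 4-methylumbelliferyl phosphate, 2 M diethanolamine, 1 mM MgCl₂ in the dark at room temperature for 1 h. Fluorescence read at excitation 360 nm / emission 449 nm (RFU). Percent inhibition tested at 100 μM; IC₅₀ as mean of three experiments.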

[2] = biological target: Nuclear factor NF-kappa-B complex (Homo sapiens, UniProt P19838+Q00653+Q04206); experiment: Inhibition of transcriptional activity of NF-kappaB (unknown origin) transfected in LPS-stimulated mouse RAW264.7 cells after 16 hrs by secretory alkaline phosphatase reporter gene assay; type: cell-based; method in brief: as §1
Chain of Nuclear factor NF-kappa-B complex (P19838 1-433 limits assumed): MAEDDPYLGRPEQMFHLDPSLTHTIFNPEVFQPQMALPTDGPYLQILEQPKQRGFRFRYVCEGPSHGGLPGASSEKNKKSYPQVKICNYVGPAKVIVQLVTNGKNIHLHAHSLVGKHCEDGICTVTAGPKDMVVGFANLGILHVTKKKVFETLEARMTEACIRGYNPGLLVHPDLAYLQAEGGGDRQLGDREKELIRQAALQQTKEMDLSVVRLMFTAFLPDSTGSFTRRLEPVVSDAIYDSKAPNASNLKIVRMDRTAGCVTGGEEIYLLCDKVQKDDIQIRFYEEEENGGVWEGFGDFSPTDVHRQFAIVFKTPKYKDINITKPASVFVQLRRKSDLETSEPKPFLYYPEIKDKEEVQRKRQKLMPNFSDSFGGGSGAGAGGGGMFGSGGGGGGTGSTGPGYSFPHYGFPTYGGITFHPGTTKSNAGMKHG
Chain of Nuclear factor NF-kappa-B complex (Q00653 1-454 limits assumed): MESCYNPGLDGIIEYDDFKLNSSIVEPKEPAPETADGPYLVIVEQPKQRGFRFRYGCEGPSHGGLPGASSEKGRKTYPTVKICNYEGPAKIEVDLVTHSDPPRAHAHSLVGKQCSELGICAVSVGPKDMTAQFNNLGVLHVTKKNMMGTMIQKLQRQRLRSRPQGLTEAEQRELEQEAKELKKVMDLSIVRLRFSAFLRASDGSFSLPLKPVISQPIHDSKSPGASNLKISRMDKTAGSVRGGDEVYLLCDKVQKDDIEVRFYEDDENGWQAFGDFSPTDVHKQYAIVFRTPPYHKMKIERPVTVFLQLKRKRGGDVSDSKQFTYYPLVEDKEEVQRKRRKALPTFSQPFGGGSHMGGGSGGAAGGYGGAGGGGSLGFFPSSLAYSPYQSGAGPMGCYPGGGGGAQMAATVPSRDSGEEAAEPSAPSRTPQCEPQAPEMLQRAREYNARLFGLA
Chain of Nuclear factor NF-kappa-B complex (Q04206 whole entry): as the sequence (Q04206 whole entry, looked up) above

[3] = biological target: T1, Nuclear factor NF-kappa-B complex (Homo sapiens); experiment: Potency index, ratio of PDTC IC50 to compound IC50 for inhibition of transcriptional activity of NF-kappaB (unknown origin) transfected in LPS-stimulated mouse RAW264.7 cells

SMILES	GI50 (NCI-H23) [µM]	inhibition [1] [%]	IC50 [2] [µM]	Ratio IC50 [3]
O=C(Nc1ccc(Cl)cc1)C1CCc2ccc3ccccc3c2O1 (stereo unspecified)	2.79	> 100	5.8	–
O=C(Nc1ccc(Cl)c(Cl)c1)C1CCc2ccc3ccccc3c2O1 (stereo unspecified)	23.5	40	–	–
S=C(S)N1CCCC1 [PYRROLIDINE DITHIOCARBAMATE]	–	–	37.2	–
O=C(Nc1ccccc1O)C1CCc2ccc3ccccc3c2O1 (stereo unspecified)	> 30	91	12.3	–
Clc1cccc(NCC2CCc3ccc4ccccc4c3O2)c1 (stereo unspecified)	17.2	36	–	–
O=C(Nc1cc(C(F)(F)F)cc(C(F)(F)F)c1)C1CCc2ccc3ccccc3c2O1 (stereo unspecified)	11.2	66	63.8	–
COc1ccc(NC(=O)C2CCc3ccc4ccccc4c3O2)cc1 (stereo unspecified)	3.98	> 100	12.9	–
CC(C)C(=O)NCC1CCc2ccc3ccccc3c2O1 (stereo unspecified)	> 30	31	–	–
O=C(Nc1ccccc1C(F)(F)F)C1CCc2ccc3ccccc3c2O1 (stereo unspecified)	0.521	> 100	2.4	15
FC(F)(F)c1cc(NCC2CCc3ccc4ccccc4c3O2)cc(C(F)(F)F)c1 (stereo unspecified)	14.6	96	56.3	–
FC(F)(F)c1ccc(NCC2CCc3ccc4ccccc4c3O2)cc1 (stereo unspecified)	> 30	42	–	–
CC(C)CC(=O)NCC1CCc2ccc3ccccc3c2O1 (stereo unspecified)	> 30	77	56.3	–
CC(=O)NCC1CCc2ccc3ccccc3c2O1 (stereo unspecified)	> 30	35	–	–
CC(C)CCNCC1CCc2ccc3ccccc3c2O1 (stereo unspecified)	11.3	> 100	25.9	–
c1ccc(CNCC2CCc3ccc4ccccc4c3O2)cc1 (stereo unspecified)	10.4	> 100	14.6	–
COc1cc2c(cc1O)CCC(C(=O)Nc1ccccc1)O2 (stereo unspecified)	–	–	40.1	–
Clc1ccc(NCC2CCc3ccc4ccccc4c3O2)cc1 (stereo unspecified)	29.8	94	26.5	–
O=C(Nc1ccc(O)cc1)C1CCc2ccc3ccccc3c2O1 (stereo unspecified)	11.3	> 100	5	–
O=C(NCC1CCc2ccc3ccccc3c2O1)c1ccccc1 (stereo unspecified)	11.4	> 100	48.6	–
COc1ccc(NCC2CCc3ccc4ccccc4c3O2)cc1 (stereo unspecified)	12.8	88	44.5	–
O=C(Nc1cc(Cl)cc(Cl)c1)C1CCc2ccc3ccccc3c2O1 (stereo unspecified)	> 30	52	96.7	–
CC(C)CNCC1CCc2ccc3ccccc3c2O1 (stereo unspecified)	11.7	> 100	27.1	–
O=C(Nc1ccccc1)C1CCc2ccc3ccccc3c2O1 (stereo unspecified)	> 30	62	43.5	–
O=C(Nc1ccc(C(F)(F)F)cc1)C1CCc2ccc3ccccc3c2O1 (stereo unspecified)	3.48	> 100	12.9	–
O=C(Nc1cccc(Cl)c1)C1CCc2ccc3ccccc3c2O1 (stereo unspecified)	> 30	87	27.9	–
CCNCC1CCc2ccc3ccccc3c2O1 (stereo unspecified)	> 30	39	–	–
c1ccc(NCC2CCc3ccc4ccccc4c3O2)cc1 (stereo unspecified)	25.8	49	–	–

— ChEMBL document CHEMBL3259810, “Design and synthesis of 3,4-dihydro-2H-benzo[h]chromene derivatives as potential NF-κB inhibitors” (Bioorg Med Chem Lett, 2014)
